Among the data in ChEMBL document CHEMBL3272093, “Antibacterial halogenoacetyl derivatives of amino acids and simple peptides” (1977) are inhibition and MIC values, retold here.

The target in experiment [1] is D-alanyl-D-alanine carboxypeptidase (Streptomyces sp. R61) (UniProt P15555). As to the kind of experiment: Inhibition of Streptomyces R61 DD-carboxypeptidase using Ac2-L-Lys-D-Ala-D-Ala as substrate at 10 to 100 ug/ml. Summed up:
(§1)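 Enzymes tested for release of D-alanine, measured with D-amino acid oxidase. Compounds assayed at 10 and 100 μg/mL. Substrates: Ac2-L-Lys-D-Ala-D-Ala for the Streptomyces R61 enzyme; UDP-N-acetylmuramyl-L-alanyl-meso-diaminopimeloyl-D-alanyl-D-alanine for the B. stearothermophilus and S. typhimurium enzymes.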

The target in experiment [2] is T1, D-alanyl-D-alanine carboxypeptidase DacA (Geobacillus stearothermophilus) (UniProt Q05523).
T1 sequence (whole entry): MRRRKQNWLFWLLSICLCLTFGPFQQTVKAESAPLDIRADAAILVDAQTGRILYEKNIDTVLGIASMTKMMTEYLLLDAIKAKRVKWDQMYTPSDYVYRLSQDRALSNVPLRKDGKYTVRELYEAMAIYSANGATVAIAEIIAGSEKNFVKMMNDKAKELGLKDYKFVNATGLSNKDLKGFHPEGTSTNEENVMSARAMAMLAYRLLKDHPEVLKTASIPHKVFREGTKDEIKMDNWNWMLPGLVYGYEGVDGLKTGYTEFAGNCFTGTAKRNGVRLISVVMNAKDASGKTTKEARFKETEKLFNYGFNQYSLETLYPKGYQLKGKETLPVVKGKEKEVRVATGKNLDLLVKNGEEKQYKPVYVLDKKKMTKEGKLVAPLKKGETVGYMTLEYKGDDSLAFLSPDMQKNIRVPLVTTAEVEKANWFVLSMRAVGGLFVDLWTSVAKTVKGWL
Put plainly: Inhibition of Bacillus stearothermophilus DD-carboxypeptidase using UDP-N-acetylmuramyl-L-alanyl-meso-diaminopimeloyl-D-alanyl-D-alanine as substrate at 10 to 100 ug/ml. The method, boiled down:
as §1

For another experiment, the system named is Escherichia coli. Put plainly: Antibacterial activity against Escherichia coli assessed as inhibition of growth after 18 hrs by broth culture method. The experiment is classed as functional. The method, boiled down:
(§2)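 Broth dilution in 0.5 mL Sensitivity Test Broth, inoculated with 0.2 mL of a 10^-4 dilution of an 18-h broth culture. MIC read after 18-h incubation as the lowest concentration preventing growth.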

The test system of experiment [3] is Salmonella enterica subsp. enterica serovar Typhimurium. Put plainly: Inhibition of Salmonella typhimurium DD-carboxypeptidase using UDP-N-acetylmuramyl-L-alanyl-meso-diaminopimeloyl-D-alanyl-D-alanine as substrate at 10 to 100 ug/ml. Summed up: as §1
For another experiment, the system named is Staphylococcus aureus. Put plainly: Antibacterial activity against Staphylococcus aureus assessed as inhibition of growth after 18 hrs by broth culture method. The experiment is classed as functional. Summed up: as §2

The structures appear in SMILES notation. Values after ≈ are worked out from the molar mass of the structure shown. Active and inactive are the calls of the source. The calls are words filed in the database; no cut-off is given here. Bounds are passed on as bounds.

Broadly, the MIC is the least concentration at which growth counts as inhibited.

D-alanyl-D-alanine carboxypeptidase (Streptomyces sp. R61), sequence (P15555 whole entry): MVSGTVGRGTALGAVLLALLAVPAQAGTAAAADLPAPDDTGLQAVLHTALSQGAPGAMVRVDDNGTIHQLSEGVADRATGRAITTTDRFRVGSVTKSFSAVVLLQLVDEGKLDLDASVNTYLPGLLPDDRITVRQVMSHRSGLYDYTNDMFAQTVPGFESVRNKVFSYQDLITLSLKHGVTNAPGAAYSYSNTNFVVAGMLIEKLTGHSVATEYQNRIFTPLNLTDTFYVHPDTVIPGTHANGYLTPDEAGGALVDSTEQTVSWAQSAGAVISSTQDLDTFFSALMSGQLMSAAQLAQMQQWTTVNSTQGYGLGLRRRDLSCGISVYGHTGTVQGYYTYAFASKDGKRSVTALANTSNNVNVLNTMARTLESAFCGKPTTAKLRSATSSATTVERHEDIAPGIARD

As for `O=C(CI)NCCCCCC(=O)OCc1ccccc1`, the inhibition entry in experiment [1], in experiment [2] and in experiment [3] was “inactive” in each case. Further, the MIC in the experiment on Escherichia coli stood at 62 µg/mL (≈ 159 µM); in the experiment with Staphylococcus aureus, 3.7 µg/mL (≈ 9.51 µM).
Turning to `C[C@@H](NC(=O)CI)C(=O)N[C@H](CCC(=O)O)C(=O)O`, the inhibition entry in experiment [1], in experiment [2] and in experiment [3] was “inactive” throughout. Further, the values for the MIC in the experiment with Escherichia coli and in the experiment on Staphylococcus aureus were greater than 500 µg/mL and 500 µg/mL (≈ 1290 µM), respectively.
Turning to `CC(C)(C)OC(=O)CCCCNC(=O)CI`, the inhibition result in experiment [1], in experiment [2] and in experiment [3] was “inactive” throughout. The minimum inhibitory concentration (MIC) in the experiment with Escherichia coli came to 500 µg/mL (≈ 1470 µM); with Staphylococcus aureus it was 7.5 µg/mL (≈ 22 µM).
For the compound `CC(=O)NCCCC[C@H](NC(=O)CI)C(=O)N[C@H](C)C(=O)N[C@H](C)C(=O)O`, the inhibition result in experiment [1], in experiment [2] and in experiment [3] was “inactive” each time. Moreover, the minimum inhibitory concentration (MIC) in the experiment with Escherichia coli and with Staphylococcus aureus was greater than 500 µg/mL throughout.
On to `C[C@@H](NC(=O)CI)C(=O)OC(C)(C)C`, for which the inhibition entry in experiment [1], in experiment [2] and in experiment [3] was “inactive” in each case. For the same compound, the MIC is greater than 500 µg/mL in the experiment with Escherichia coli and 31 µg/mL (≈ 99 µM) in the experiment with Staphylococcus aureus.
With `CC(=O)NCCCC[C@H](NC(=O)CI)C(=O)N[C@H](C)C(=O)N[C@H](C)C(=O)OC(C)(C)C`, the inhibition result in experiment [1], in experiment [2] and in experiment [3] was “inactive” in each case. The minimal inhibitory concentration (MIC) in the experiment with Escherichia coli is greater than 500 µg/mL; in the experiment on Staphylococcus aureus, 500 µg/mL (≈ 902 µM).
With `C[C@@H](NC(=O)[C@H](CCCCN)NC(=O)CI)C(=O)N[C@H](C)C(=O)OC(C)(C)C.Cc1ccc(S(=O)(=O)O)cc1`, the inhibition result in experiment [1], in experiment [2] and in experiment [3] was “inactive” each time. The minimal inhibitory concentration (MIC) in the experiment with Escherichia coli was greater than 500 µg/mL; in the experiment on Staphylococcus aureus, 250 µg/mL.
As for `C[C@@H](NC(=O)CI)C(=O)N[C@H](CCC(=O)OC(C)(C)C)C(=O)OC(C)(C)C`, the inhibition result in experiment [1], in experiment [2] and in experiment [3] was “inactive” throughout. Further, the MIC is greater than 500 µg/mL in the experiment on Escherichia coli and 31 µg/mL (≈ 62.2 µM) with Staphylococcus aureus.
With `C[C@@H](NC(=O)[C@@H](C)NC(=O)[C@H](CCCCN1C(=O)CCC1=O)NC(=O)CI)C(=O)O`, the inhibition result in experiment [1], in experiment [2] and in experiment [3] was “inactive” in each case. Further, the MIC with Escherichia coli is greater than 500 µg/mL; in the experiment on Staphylococcus aureus, 500 µg/mL (≈ 929 µM).
